Reference: ChEMBL document CHEMBL1275258, “Correlation between azole susceptibilities, genotypes, and ERG11 mutations in Candida albicans isolates associated with vulvovaginal candidiasis in China” (2010)
Values after ≈ are worked out from the molar mass of the structure shown.

Legend:
Type in all cases: functional
Candida albicans [1] = assay: Antifungal activity against Candida albicans isolate V2 with CAI genotype by broth microdilution method
How it was run: (§1)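 CLSI (formerly NCCLS) M27-A2 broth microdilution with fluconazole and itraconazole against clinical C. albicans isolates grouped by source (oral or vaginal) and CAI genotype. Trays incubated at 35°C for 24 h. MIC read as the lowest drug concentration giving a prominent drop in turbidity (50% growth inhibition) versus the drug-free control well. C. albicans ATCC 90028 and C. parapsilosis ATCC 22019 used as quality controls. Group values reported as geometric mean MIC50.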

Candida albicans [2] = assay: Antifungal activity against Candida albicans isolate O with CAI genotype by broth microdilution method; how it was run: as §1
Candida albicans [3] = assay: Antifungal activity against Candida albicans isolate V3 with CAI genotype by broth microdilution method; how it was run: as §1
Candida albicans [4] = assay: Antifungal activity against Candida albicans isolate V5 with CAI genotype by broth microdilution method; how it was run: as §1
Candida albicans [5] = assay: Antifungal activity against Candida albicans isolate V4 with CAI genotype by broth microdilution method; how it was run: as §1
Candida albicans [6] = assay: Antifungal activity against Candida albicans isolate V1 with CAI genotype by broth microdilution method; how it was run: as §1

Row | SMILES | MIC50 (Candida albicans [1]) [µg/mL] | MIC50 (Candida albicans [2]) [µg/mL] | MIC50 (Candida albicans [3]) [µg/mL] | MIC50 (Candida albicans [4]) [µg/mL] | MIC50 (Candida albicans [5]) [µg/mL] | MIC50 (Candida albicans [6]) [µg/mL]
1 | OC(Cn1cncn1)(Cn1cncn1)c1ccc(F)cc1F [FLUCONAZOLE] | 0.218 (≈ 0.712 µM) | 0.356 (≈ 1.16 µM) | 0.735 (≈ 2.4 µM) | 3.36 (≈ 11 µM) | 2.04 (≈ 6.67 µM) | 0.375 (≈ 1.22 µM)
2 | CCC(C)n1ncn(-c2ccc(N3CCN(c4ccc(OCC5COC(Cn6cncn6)(c6ccc(Cl)cc6Cl)O5)cc4)CC3)cc2)c1=O (configuration not stated) [ITRACONAZOLE] | 0.058 (≈ 0.0822 µM) | 0.074 (≈ 0.105 µM) | 0.107 (≈ 0.152 µM) | 0.297 (≈ 0.421 µM) | 0.255 (≈ 0.361 µM) | 0.111 (≈ 0.157 µM)
